Data published in ChEMBL document CHEMBL4219220, “Novel compounds that target lipoprotein lipase and mediate growth arrest in acute lymphoblastic leukemia” (Bioorg Med Chem Lett, 2018).
Active and inactive are the calls of the source. No cut-off for these calls is given here.

Tests used:
REH [1] = test: Antiproliferative activity in human REH cells assessed as inhibition of cell proliferation at 50 uM incubated for 72 hrs by CCK8 assay; format: functional
How it was run: (§1)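 REH (Ph-negative, peripheral blood derived) and SupB15 (Ph-positive, bone marrow derived) B-ALL cells seeded at 50,000 cells/well in 96-well plates. Single test concentration of 50 μM (final) for 72 h, with untreated cells as controls. Proliferation read by CCK-8 (reagent 2 h at 37° C, absorbance 450 nm). Mean ± SEM, N = 3.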

SUP-B15 [2] = test: Antiproliferative activity in human SUP-B15 cells assessed as inhibition of cell proliferation at 50 uM incubated for 72 hrs by CCK8 assay; format: functional, cell-based; how it was run: as §1
REH [3] = test: Antiproliferative activity in human REH cells assessed as inhibition of cell proliferation incubated for 72 hrs by CCK8 assay; format: functional, cell-based
How it was run: (§2)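 Dose-response in REH and SupB15 cells. Proliferation read by CCK-8 after 72 h of compound exposure (reagent 2 h at 37° C, absorbance 450 nm). IC50 taken from the dose-response curve.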

SUP-B15 [4] = test: Antiproliferative activity in human SUP-B15 cells assessed as inhibition of cell proliferation incubated for 72 hrs by CCK8 assay; format: functional, cell-based; details: SUP-B15, 72 h; how it was run: as §2
REH [5] = test: Induction of cell death in human REH cells co-cultured with bone marrow stromal cells assessed as reduction in live cell population of suspended floater cells at 20 to 40 uM; format: functional, cell-based
How it was run: (§3)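 REH leukemic cells in co-culture with bone marrow stromal cells. Two fractions were scored: suspended floaters (FL), and phase dim (PD) cells lying beneath the stromal layer. Read-outs were live cell population and cell death.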

REH [6] = test: Induction of cell death in human REH cells co-cultured with bone marrow stromal cells assessed as reduction in live cell population of phase dim cells buried underneath bone marrow stromal layer at 20 to 40 uM; format: functional, cell-based; how it was run: as §3
REH [7] = test: Induction of cell death in human REH cells co-cultured with bone marrow stromal cells assessed as increase in cell death of suspended floater cells at 20 to 40 uM; format: functional, cell-based; how it was run: as §3
REH [8] = test: Induction of cell death in human REH cells co-cultured with bone marrow stromal cells assessed as increase in cell death of phase dim cells buried underneath bone marrow stromal layer at 20 to 40 uM; format: functional, cell-based; how it was run: as §3
Albumin = Albumin (Homo sapiens, UniProt P02768); test: Binding affinity to serum albumin (unknown origin) at 1 to 100 uM; format: ADME; details: read-out: PB
Sequence of Albumin (P02768 whole entry): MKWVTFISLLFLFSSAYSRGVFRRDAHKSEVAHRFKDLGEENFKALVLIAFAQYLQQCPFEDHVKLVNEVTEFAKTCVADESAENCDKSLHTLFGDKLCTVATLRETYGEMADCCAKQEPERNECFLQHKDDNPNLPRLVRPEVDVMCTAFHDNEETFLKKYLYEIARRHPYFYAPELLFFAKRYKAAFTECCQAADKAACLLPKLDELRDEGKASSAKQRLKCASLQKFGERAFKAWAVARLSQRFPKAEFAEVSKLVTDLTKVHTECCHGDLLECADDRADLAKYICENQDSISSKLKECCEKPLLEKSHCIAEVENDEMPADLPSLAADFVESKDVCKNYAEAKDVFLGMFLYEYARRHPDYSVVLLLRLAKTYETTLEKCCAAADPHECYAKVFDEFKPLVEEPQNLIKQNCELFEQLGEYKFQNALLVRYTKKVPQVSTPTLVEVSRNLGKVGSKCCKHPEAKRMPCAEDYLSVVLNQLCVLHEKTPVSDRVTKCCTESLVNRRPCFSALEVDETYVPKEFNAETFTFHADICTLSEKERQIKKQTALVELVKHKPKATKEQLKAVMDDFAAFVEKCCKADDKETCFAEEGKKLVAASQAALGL

| Structure (SMILES) | inhibition (REH [1]) | inhibition (SUP-B15 [2]) | also measured |
| --- | --- | --- | --- |
| Cc1nc[nH]c1CCCCNC(=O)C1C(c2ccc(F)cc2)C1(C)C (configuration not stated) | Active | inactive |  |
| CC1(C)C(C(=O)NCCCc2cnc(N)s2)C1c1ccc(F)cc1 (configuration not stated) | Active | inactive |  |
| CCc1c(C)nn(CCNC(=O)C2C(c3ccc(F)cc3)C2(C)C)c1C (configuration not stated) |  | Active | inhibition at 50 µM (REH [1]): > 50%; IC50 (REH [3]): 16.5 µM; IC50 (SUP-B15 [4]): 44.7 µM; Activity (REH [5]): Active; Activity (REH [6]): Active; Activity (REH [7]): Active; Activity (REH [8]): Active; fraction unbound at up to 100 µM (Albumin): > 0.95 |
| CSCc1nc(CNC(=O)C2C(c3ccc(F)cc3)C2(C)C)no1 (configuration not stated) | Active | inactive |  |
| CC1(C)C(C(=O)N2CCC3(CCCO3)CC2)C1c1ccc(F)cc1 (configuration not stated) | Active | inactive |  |
| Cc1nccn1-c1ccccc1CNC(=O)C1C(c2ccc(F)cc2)C1(C)C (configuration not stated) | Active | inactive |  |
| CC1(C)C(C(=O)NCC2CCC(C(=O)O)CC2)C1c1ccc(F)cc1 (configuration not stated) | Active | inactive |  |
| Cc1cnc(CNC(=O)C2C(c3ccc(F)cc3)C2(C)C)cn1 (configuration not stated) | Active | inactive |  |
| Cc1cccnc1CN1CCN(C(=O)C2C(c3ccc(F)cc3)C2(C)C)CC1 (configuration not stated) | Active | inactive |  |
| CN1CC2(CCC1=O)CCN(C(=O)C1C(c3ccc(F)cc3)C1(C)C)CC2 (configuration not stated) | Active | inactive |  |
| CC1(C)C(C(=O)NCCCN2CCOCC2)C1c1ccc(F)cc1 (configuration not stated) | Active | inactive |  |
| CC1C=NN=C1C(C)NC(=O)C1C(c2ccc(F)cc2)C1(C)C (configuration not stated) | Active | inactive |  |
| CC1(C)C(C(=O)N2CCN(c3cnccn3)CC2)C1c1ccc(F)cc1 (configuration not stated) | Active | inactive |  |
| Cc1cc(CNC(=O)C2C(c3ccc(F)cc3)C2(C)C)ccn1 (configuration not stated) | Active | inactive |  |
| CC1(C)C(C(=O)NCc2noc(-c3ccco3)n2)C1c1ccc(F)cc1 (configuration not stated) | Active | inactive |  |
| Cc1cccc(=O)n1CCCNC(=O)C1C(c2ccc(F)cc2)C1(C)C (configuration not stated) | Active | inactive |  |
| CSc1ncc(CNC(=O)C2C(c3ccc(F)cc3)C2(C)C)n1C (configuration not stated) | Active | inactive |  |
| CC1(C)C(C(=O)N2CC(c3cccnc3)C2)C1c1ccc(F)cc1 (configuration not stated) | Active | inactive |  |
| CC1(C)C(C(=O)NCCNc2cccnc2)C1c1ccc(F)cc1 (configuration not stated) | Active | inactive |  |
| COCc1cc(CNC(=O)C2C(c3ccc(F)cc3)C2(C)C)n[nH]1 (configuration not stated) | Active | inactive |  |
